Assay results from ChEMBL document CHEMBL1799966, “Synthesis and anticancer activity of oxindole derived imidazo[1,5-a]pyrazines” (Eur J Med Chem, 2011).
pIC50: −log10 of the molar value. Calls of active or inactive are those of the source. No cut-off for these calls is given here.

What was measured:
[1] = system: A549; assay: Induction of apoptosis in human A549 cells assessed as cytoplasmic condensation at 6.5 uM after 24 to 48 hrs by Hoechst 33342 staining; type: functional, cell-based
Method in brief: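 A549 cells were grown 24 h on coverslips at 10,000 cells, then exposed to 6.5 µM for 24 h and 48 h, with 0.001% DMSO vehicle controls. Hoechst 33342 (0.5 µg/mL) with 4% paraformaldehyde was applied for 30 min at 37 °C. Random fields were examined by fluorescence microscopy, scoring relative fluorescence and nuclear fragmentation.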

[2] = system: A549; assay: Growth inhibition of human A549 cells; type: functional, cell-based
Method in brief: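 MTT reduction assay. Cells were seeded at 1 × 10^4 per well in DMEM with 10% FBS and pre-incubated 24 h at 37 °C under CO2. Compounds were diluted in medium and incubated 24 h. Medium was then removed, MTT (5 mg/mL stock) added for 4 h, formazan dissolved in DMSO, and absorbance read at 540 nm.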

[3] = system: A549; assay: Induction of cell cycle arrest in human A549 cells assessed as accumulation at S phase at 6.5 uM after 24 hrs by propidium iodide staining-based FACS analysis (reference value: 19.21 %); type: functional
Method in brief: (§1)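 A549 cells (1 × 10^6) in six-well plates received 6.5 µM (final) for 24 h or 48 h. Floating and adherent cells were fixed in 70% ethanol, washed in PBS, then stained for 20 min with 50 µg/mL propidium iodide in hypotonic citrate/Triton X-100 buffer with DNase-free RNase A. Cells were analysed by FACS.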

[4] = system: A549; assay: Induction of cell cycle arrest in human A549 cells assessed as accumulation at G2/M phase at 6.5 uM after 24 hrs by propidium iodide staining-based FACS analysis (reference value: 20.92 %); type: functional; method in brief: as §1
[5] = system: A549; assay: Induction of cell cycle arrest in human A549 cells assessed as accumulation at G0/G1 phase at 6.5 uM after 48 hrs by propidium iodide staining-based FACS analysis (reference value: 56.26 %); type: functional; method in brief: as §1
[6] = system: A549; assay: Induction of cell cycle arrest in human A549 cells assessed as accumulation at S phase at 6.5 uM after 48 hrs by propidium iodide staining-based FACS analysis (reference value: 19.21 %); type: functional; method in brief: as §1
[7] = system: HEK293; assay: Cytotoxicity against human HEK293 cells after 48 hrs by MTT assay; type: cell-based; details: hek293, 48 h
Method in brief: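 HEK-293 cells were seeded at 1 × 10^4 cells/well in DMEM with 10% FBS and held 24 h at 37 °C under CO2. Compound diluted in culture medium was added for 48 h. MTT (5 mg/mL stock) was then added for 4 h, formazan dissolved in DMSO, and absorbance read at 540 nm.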

[8] = system: A549; assay: Induction of apoptosis in human A549 cells assessed as viable cells at 6.5 uM after 48 hrs using Annexin V-FITC and PI staining by flow cytometry (reference value: 11.1 %); type: functional; details: A549, 48 h, read-out: Activity
[9] = system: A549; assay: Induction of apoptosis in human A549 cells assessed as pre-necrotic cells at 6.5 uM after 48 hrs using Annexin V-FITC and PI staining by flow cytometry (reference value: 0.5 %); type: functional
[10] = system: EKVX; assay: Cytotoxicity against human EKVX cells; type: functional
Method in brief: (§2)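 NCI 60-cell panel second-stage testing by NCI standard procedures. Compound was dissolved in DMSO and tested at five 10-fold dilutions: 10^-4, 10^-5, 10^-6, 10^-7 and 10^-8 M.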

[11] = system: NCI-H23; assay: Cytotoxicity against human NCI-H23 cells; type: functional; method in brief: as §2
[12] = system: NCI-H522; assay: Cytotoxicity against human NCI-H522 cells; type: functional; method in brief: as §2
[13] = system: COLO 205; assay: Cytotoxicity against human COLO205 cells; type: functional; method in brief: as §2
[14] = system: HCT-15; assay: Cytotoxicity against human HCT15 cells; type: functional; method in brief: as §2
[15] = system: KM12; assay: Cytotoxicity against human KM12 cells; type: functional; method in brief: as §2
[16] = system: SNB-19; assay: Cytotoxicity against human SNB19 cells; type: functional
Method in brief: (§3)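 NCI 60-cell-line panel protocol. Primary screen used a single 10^-5 M concentration with 48 h incubation, and percent growth was read against untreated cells by sulforhodamine B protein staining. The five-dose follow-up used a DMSO solution at five 10-fold dilutions from 10^-4 to 10^-8 M.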

[17] = system: SNB-75; assay: Cytotoxicity against human SNB75 cells; type: functional; method in brief: as §3
[18] = system: DU-145; assay: Cytotoxicity against human DU145 cells; type: functional; method in brief: as §2
[19] = system: SK-MEL-28; assay: Cytotoxicity against human SK-MEL-28 cells; type: functional; method in brief: as §3
[20] = system: LOX IMVI; assay: Cytotoxicity against human LOXIMVI cells; type: functional; method in brief: as §2
[21] = system: UACC-257; assay: Cytotoxicity against human UACC257 cells; type: functional; method in brief: as §3
[22] = system: IGROV-1; assay: Cytotoxicity against human IGROV1 cells; type: functional; method in brief: as §2
[23] = system: OVCAR-3; assay: Cytotoxicity against human OVCAR3 cells; type: functional; method in brief: as §2
[24] = system: A498; assay: Cytotoxicity against human A498 cells; type: functional; method in brief: as §2
[25] = system: ACHN; assay: Cytotoxicity against human ACHN cells; type: functional; method in brief: as §2
[26] = system: TK-10; assay: Cytotoxicity against human TK10 cells; type: functional; method in brief: as §3
[27] = system: MDA-MB-231; assay: Cytotoxicity against human MDA-MB-231 cells; type: functional; method in brief: as §2
[28] = system: BT-549; assay: Cytotoxicity against human BT549 cells; type: functional; method in brief: as §2
[29] = system: SNB-75; assay: Anticancer activity against human SNB75 cells assessed as mean cell growth at 10^-5 M after 48 hrs by SRB assay; type: functional
Method in brief: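 NCI-60 primary screen run to the US NCI protocol. Compound added at a single concentration of 10^-5 M and cultures incubated 48 h. The end point was sulforhodamine B (SRB) protein staining, reported as percent growth of treated cells relative to untreated control cells.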

pIC50 [2]: 5.19
SMILES: O=C1Nc2ccccc2/C1=C\c1nc(-c2ccccc2F)n2ccccc12
Activity [1]: Active
Activity [3]: 13.51%
Activity [4]: 17.46%
Activity [5]: 75.85%
Activity [6]: 5.74%
Activity [7]: Non-toxic
viability at 6.5 µM [8]: 8.3%
Activity [9]: 0.9%
GI50 [10]: 10.6 µM
GI50 [11]: 4.55 µM
GI50 [12]: 2.18 µM
GI50 [13]: 4.08 µM
GI50 [14]: 13 µM
GI50 [15]: 3.49 µM
GI50 [16]: 4.7 µM
GI50 [17]: 1.79 µM
GI50 [18]: 3.26 µM
GI50 [19]: 3.71 µM
GI50 [20]: 4.15 µM
GI50 [21]: 5.2 µM
GI50 [22]: 2.04 µM
GI50 [23]: 1.9 µM
GI50 [24]: 2.81 µM
GI50 [25]: 3.3 µM
GI50 [26]: 4.05 µM
GI50 [27]: 2.27 µM
GI50 [28]: 3.36 µM
Activity [29]: 18.49%
